Assay results as given in the M2OR odorant receptor database.

Target: T1, UniProt Q99NH4
T1 sequence (whole entry): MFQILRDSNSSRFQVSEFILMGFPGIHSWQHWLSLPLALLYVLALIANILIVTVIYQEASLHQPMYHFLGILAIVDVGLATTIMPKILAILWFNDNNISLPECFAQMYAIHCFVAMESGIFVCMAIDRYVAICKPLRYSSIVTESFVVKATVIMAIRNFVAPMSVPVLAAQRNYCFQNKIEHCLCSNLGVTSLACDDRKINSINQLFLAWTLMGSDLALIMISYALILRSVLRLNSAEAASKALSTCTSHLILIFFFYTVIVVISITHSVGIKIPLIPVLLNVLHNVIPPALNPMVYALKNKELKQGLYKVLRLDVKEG
Settings: stereoisomer not certain
Outline: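 Assay methods differ from source to source, frequently being transient luciferase assays in mammalian cell lines. For each receptor–molecule pair, the label responsive (active) applies when the original authors judged the measured signal statistically different from baseline, and non-responsive (inactive) applies otherwise.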

Odorant receptor agonist call, inactive:
O=C([O-])CCCC(=O)[O-].[H+].[H+]
O=C([O-])CCC(=O)[O-].[H+].[H+]
O=C(O)CCCCCCCCCBr
O=C(O)CCCCCCCCC(=O)O
CCCCCCCCCCC(=O)O
O=C(O)CCCCCCCCCCC(=O)O
CCCCCCCCCCCC(=O)O
O=C(O)CCCCCCCCCC(=O)O
